Results: ChEMBL document CHEMBL1124414, “2(1H)-quinolinones with cardiac stimulant activity. 2. Synthesis and biological activities of 6-(N-linked, five-membered heteroaryl) derivatives” (1989)

How the values were obtained:
Canis familiaris [1] = assay: Relative inotropic potency compared with 4-[4-[2-(1,1-dioxo-2-isothiazolidinyl)ethyl]-1-piperidinyl]-6,7-dimethoxyquinazoline at 50 ug/kg after administration at 25 ug/kg intravenously to anesthetized dogs; type: functional, Canis lupus familiaris
How it was run: (§1)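 Anesthetized dogs instrumented for dP/dt max from left ventricular pressure by carotid catheter. Drug given iv in 0.9% saline. The standard quinazoline inotrope (50 μg/kg iv) was tested in the same dog. Relative potency = (% increase in dP/dt max to drug ÷ % increase to standard) × (standard dose ÷ drug dose).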

Canis familiaris [2] = assay: Compound was examined for effects on cardiac contractility after oral administration of 0.5 mg/Kg to conscious dogs for 1 hr; type: functional, Canis lupus familiaris, Heart
How it was run: (§2)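 Conscious dogs dosed orally by gavage with a solution of test substance. QA interval recorded every 0.16 h from 0.5 h predose to up to 4 h postdose. Each time-point value is the mean of six consecutive sets, each set the mean over an 8-s period. Result is the change from mean predose control QA interval, read at 1 h and 3 h. Saline-dosed controls n = 8.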

Canis familiaris [3] = assay: Compound was examined for effects on cardiac contractility to decrease in QA interval after oral administration of 0.5 mg/Kg to conscious dogs for 3h; type: functional, Canis lupus familiaris, Heart; how it was run: as §2
Canis familiaris [4] = assay: Compound was tested for cardiotonic activity after intravenous administration of 25 ug/Kg to anesthetized dogs; type: functional, Canis lupus familiaris
How it was run: (§3)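 Anesthetized dogs with left ventricular pressure recorded by Millar catheter via the carotid artery. The signal is differentiated to give dP/dt max as the contractility index. Equilibration 0.75 h after surgery. Drug given iv in 0.9% saline 0.5 h after a standard inotrope (50 μg/kg). Doses repeated once control levels returned, at least 0.5 h apart. Result is % increase in dP/dt max after a single dose.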

Canis familiaris [5] = assay: Relative inotropic potency compared with 4-[4-[2-(1,1-dioxo-2-isothiazolidinyl)ethyl]-1-piperidinyl]-6,7-dimethoxyquinazoline at 50 ug/kg after administration at 12.5 ug/kg intravenously to anesthetized dogs; type: functional, Canis lupus familiaris; how it was run: as §1
Canis familiaris [6] = assay: Compound was examined for effects on cardiac contractility after oral administration of 0.125 mg/Kg to conscious dogs for 1 hr; type: functional, Canis lupus familiaris, Heart; how it was run: as §2
Canis familiaris [7] = assay: Compound was examined for effects on cardiac contractility to decrease in QA interval after oral administration of 0.125 mg/Kg to conscious dogs for 3h; type: functional, Canis lupus familiaris, Heart; how it was run: as §2
Canis familiaris [8] = assay: Compound was tested for cardiotonic activity after intravenous administration of 12.5 ug/Kg to anesthetized dogs; type: functional, Canis lupus familiaris; how it was run: as §3
Canis familiaris [9] = assay: Compound was examined for effects on cardiac contractility after oral administration of 0.25 mg/Kg to conscious dogs for 1 hr; type: functional, Canis lupus familiaris, Heart; how it was run: as §2
Canis familiaris [10] = assay: Compound was examined for effects on cardiac contractility to decrease in QA interval after oral administration of 0.25 mg/Kg to conscious dogs for 3h; type: functional, Canis lupus familiaris, Heart; how it was run: as §2
Canis familiaris [11] = assay: Relative inotropic potency compared with 4-[4-[2-(1,1-dioxo-2-isothiazolidinyl)ethyl]-1-piperidinyl]-6,7-dimethoxyquinazoline at 50 ug/kg after administration at 10 ug/kg intravenously to anesthetized dogs; type: functional, Canis lupus familiaris; how it was run: as §1
Canis familiaris [12] = assay: Compound was tested for cardiotonic activity after intravenous administration of 10 ug/Kg to anesthetized dogs; type: functional, Canis lupus familiaris; how it was run: as §3
Canis familiaris [13] = assay: Relative inotropic potency compared with 4-[4-[2-(1,1-dioxo-2-isothiazolidinyl)ethyl]-1-piperidinyl]-6,7-dimethoxyquinazoline at 50 ug/kg after administration at 6.5 ug/kg intravenously to anesthetized dogs; type: functional, Canis lupus familiaris; settings: in the assay text read “6.25 ug/kg” for “6.5 ug/kg”; how it was run: as §1
Canis familiaris [14] = assay: Compound was examined for effects on cardiac contractility after oral administration of 0.0625 mg/Kg to conscious dogs for 1 hr; type: functional, Canis lupus familiaris, Heart; how it was run: as §2
Canis familiaris [15] = assay: Compound was examined for effects on cardiac contractility to decrease in QA interval after oral administration of 0.0625 mg/Kg to conscious dogs for 3h; type: functional, Canis lupus familiaris, Heart; how it was run: as §2
Canis familiaris [16] = assay: Compound was tested for cardiotonic activity after intravenous administration of 6.25 ug/Kg to anesthetized dogs; type: functional, Canis lupus familiaris; how it was run: as §3
Canis familiaris [17] = assay: Relative inotropic potency compared with 4-[4-[2-(1,1-dioxo-2-isothiazolidinyl)ethyl]-1-piperidinyl]-6,7-dimethoxyquinazoline at 50 ug/kg after administration at 250 ug/kg intravenously to anesthetized dogs; type: functional, Canis lupus familiaris; how it was run: as §1
Canis familiaris [18] = assay: Compound was tested for cardiotonic activity after intravenous administration of 250 ug/Kg to anesthetized dogs; type: functional, Canis lupus familiaris; how it was run: as §3
Canis familiaris [19] = assay: Relative inotropic potency compared with 4-[4-[2-(1,1-dioxo-2-isothiazolidinyl)ethyl]-1-piperidinyl]-6,7-dimethoxyquinazoline at 50 ug/kg after administration at 50 ug/kg intravenously to anesthetized dogs; type: functional, Canis lupus familiaris; how it was run: as §1
Canis familiaris [20] = assay: Compound was examined for effects on cardiac contractility after oral administration of 1 mg/Kg to conscious dogs for 1 hr; type: functional, Canis lupus familiaris, Heart; how it was run: as §2
Canis familiaris [21] = assay: Compound was examined for effects on cardiac contractility to decrease in QA interval after oral administration of 1 mg/Kg to conscious dogs for 3h; type: functional, Canis lupus familiaris, Heart; how it was run: as §2
Canis familiaris [22] = assay: Compound was tested for cardiotonic activity after intravenous administration of 50 ug/Kg to anesthetized dogs; type: functional, Canis lupus familiaris; how it was run: as §3
Canis familiaris [23] = assay: Relative inotropic potency compared with 4-[4-[2-(1,1-dioxo-2-isothiazolidinyl)ethyl]-1-piperidinyl]-6,7-dimethoxyquinazoline at 50 ug/kg after administration of 50 ug/kg intravenously to anesthetized dogs; type: functional, Canis lupus familiaris; how it was run: as §1
Canis familiaris [24] = assay: Relative inotropic potency compared with 4-[4-[2-(1,1-dioxo-2-isothiazolidinyl)ethyl]-1-piperidinyl]-6,7-dimethoxyquinazoline at 50 ug/kg after iv administration of 25 ug/kg to anesthetized dogs; type: functional, Canis lupus familiaris; how it was run: as §1

Question: What does the source list for `Cc1cc(-n2cncn2)cc2ccc(O)nc12`?
Answer: Relative inotropic potency (Canis familiaris [1]): 3.6; Decrease in QA interval (Canis familiaris [2]): 21 ms; Decrease in QA interval (Canis familiaris [3]): 21 ms; Increase in dP/dt max (Canis familiaris [4]): 67%

Question: With `Cc1cc(-n2ccnc2C)cc2ccc(O)nc12` as the compound, how does the Relative inotropic potency (Canis familiaris [5]) read?
Answer: 5.5

Question: And the “Decrease in QA interval” value (Canis familiaris [6])?
Answer: 14 ms

Question: And the “Decrease in QA interval” value (Canis familiaris [7])?
Answer: 13 ms

Question: And the “Increase in dP/dt max” value (Canis familiaris [8])?
Answer: 50%

Question: With `Cc1cc(-n2cnnn2)cc2ccc(O)nc12` as the compound, how does the Relative inotropic potency (Canis familiaris [1]) read?
Answer: 3.4

Question: And the “Decrease in QA interval” value (Canis familiaris [9])?
Answer: 15 ms

Question: And the “Decrease in QA interval” value (Canis familiaris [10])?
Answer: 16 ms

Question: And the “Increase in dP/dt max” value (Canis familiaris [4])?
Answer: 117%

Question: How did the Relative inotropic potency (Canis familiaris [11]) turn out when `Cc1cn(-c2cc(C)c3nc(O)cc(C)c3c2)c(C)n1` was run?
Answer: 1.2

Question: What about the “Increase in dP/dt max” value (Canis familiaris [12]) of the same compound?
Answer: 10%

Question: Which results are given for `Cc1cc(-n2cnc(C(F)(F)F)c2)cc2ccc(O)nc12`?
Answer: Relative inotropic potency (Canis familiaris [5]): 4.5; Decrease in QA interval (Canis familiaris [6]): 11 ms; Decrease in QA interval (Canis familiaris [7]): 5 ms; Increase in dP/dt max (Canis familiaris [8]): 82%

Question: For `Cc1cn(-c2cc(C)c3nc(O)ccc3c2)cn1`, which Relative inotropic potency (Canis familiaris [13]) is on record?
Answer: 16.3

Question: And the “Decrease in QA interval” value (Canis familiaris [14])?
Answer: 12 ms

Question: What about the “Decrease in QA interval” value (Canis familiaris [15]) of the same compound?
Answer: 7 ms

Question: What about the “Increase in dP/dt max” value (Canis familiaris [16]) of the same compound?
Answer: 59%

Question: With `Cc1cn(-c2ccc3nc(O)ccc3c2)c(C)n1` as the compound, how does the Relative inotropic potency (Canis familiaris [17]) read?
Answer: 0.2

Question: And the “Increase in dP/dt max” value (Canis familiaris [18])?
Answer: 29%

Question: How did the Relative inotropic potency (Canis familiaris [19]) turn out when `Cc1cn(-c2cc(C)c3c(c2)CCC(=O)N3)c(C)n1` was run?
Answer: 0.9

Question: What about the “Decrease in QA interval” value (Canis familiaris [20]) of the same compound?
Answer: 12 ms

Question: And the “Decrease in QA interval” value (Canis familiaris [21])?
Answer: 13 ms

Question: And the “Increase in dP/dt max” value (Canis familiaris [22])?
Answer: 52%

Question: With `Cc1cn(-c2cc(C(F)(F)F)c3nc(O)ccc3c2)c(C)n1` as the compound, how does the Relative inotropic potency (Canis familiaris [17]) read?
Answer: 0.2

Question: What about the “Increase in dP/dt max” value (Canis familiaris [18]) of the same compound?
Answer: 22%

Question: What does the source list for `Cc1cc(-n2cccn2)cc2ccc(O)nc12`?
Answer: Relative inotropic potency (Canis familiaris [23]): 1.7; Increase in dP/dt max (Canis familiaris [22]): 79%

Question: How did the Relative inotropic potency (Canis familiaris [19]) turn out when `Cc1cc(-n2ncnn2)cc2ccc(O)nc12` was run?
Answer: 1.1

Question: What about the “Increase in dP/dt max” value (Canis familiaris [22]) of the same compound?
Answer: 24%

Question: With `Cc1cc(-n2cncc2C)cc2ccc(O)nc12` as the compound, how does the Relative inotropic potency (Canis familiaris [5]) read?
Answer: 4.9

Question: What about the “Decrease in QA interval” value (Canis familiaris [6]) of the same compound?
Answer: 14 ms

Question: What about the “Decrease in QA interval” value (Canis familiaris [7]) of the same compound?
Answer: 11 ms

Question: What about the “Increase in dP/dt max” value (Canis familiaris [8]) of the same compound?
Answer: 55%

Question: Which results are given for `Cc1cc(-n2cnnc2)cc2ccc(O)nc12`?
Answer: Relative inotropic potency (Canis familiaris [1]; in the assay text read “administration at 50 ug/kg” for “administration at 25 ug/kg”): 2.3; Decrease in QA interval (Canis familiaris [9]): 15 ms; Decrease in QA interval (Canis familiaris [10]): 17 ms; Increase in dP/dt max (Canis familiaris [22]): 68%

Question: What does the source list for `Cc1cn(-c2cc(C)c3c(c2)C(C)CC(=O)N3)c(C)n1` (stereo unspecified)?
Answer: Relative inotropic potency (Canis familiaris [11]): 1.9; Increase in dP/dt max (Canis familiaris [12]): 20%

Question: How did the Relative inotropic potency (Canis familiaris [24]) turn out when `Cc1cc(-n2ccnc2)cc2ccc(O)nc12` was run?
Answer: 4.5

Question: What about the “Decrease in QA interval” value (Canis familiaris [9]) of the same compound?
Answer: 20 ms

Question: And the “Decrease in QA interval” value (Canis familiaris [10])?
Answer: 15 ms

Question: And the “Increase in dP/dt max” value (Canis familiaris [4])?
Answer: 139%

Question: With `Cc1[nH]c(=O)c(C#N)cc1-c1ccncc1` [MILRINONE] as the compound, how does the Relative inotropic potency (Canis familiaris [1]) read?
Answer: 1.6

Question: What about the “Decrease in QA interval” value (Canis familiaris [9]) of the same compound?
Answer: 13 ms

Question: And the “Decrease in QA interval” value (Canis familiaris [10])?
Answer: 7 ms

Question: And the “Increase in dP/dt max” value (Canis familiaris [4])?
Answer: 46%

Question: `Cc1cn(-c2cc(C)c3[nH]c(=O)ccc3c2)c(C)n1` [NANTERINONE] was tested. Which Relative inotropic potency (Canis familiaris [5]) did it give?
Answer: 7.6

Question: What about the “Decrease in QA interval” value (Canis familiaris [9]) of the same compound?
Answer: 16 ms

Question: And the “Decrease in QA interval” value (Canis familiaris [10])?
Answer: 17 ms

Question: What about the “Increase in dP/dt max” value (Canis familiaris [8]) of the same compound?
Answer: 40%
